Results of several laboratories.
Protocols differ between the studies behind these lines.
Sample: plasma

| SMILES | system | conditions | half-life [h] |
| --- | --- | --- | --- |
| CC(C)c1nc(N(C)S(C)(=O)=O)nc(-c2ccc(F)cc2)c1/C=C/[C@@H](O)C[C@@H](O)CC(=O)O | human | oral, 10 mg | 21.6 |
| CC1(C)CC[C@]2(NC(=O)C(C)(F)F)CC[C@]3(C)[C@H](C(=O)C=C4[C@@]5(C)C=C(C#N)C(=O)C(C)(C)[C@@H]5CC[C@]43C)[C@@H]2C1 | human | oral, 150 mg, single dose | 88.3 |
| C=CC(=O)NC1CCN(c2ncc3ncnc(Nc4ccc(Oc5ccc6c(c5)ncn6C)c(C)c4)c3n2)CC1 | male human | intravenous, 100 µg, healthy volunteers | 42.7 |
| C[C@@H](Oc1ccc(S(C)(=O)=O)cc1C(=O)N1C[C@@H]2C[C@]2(c2cc(C(F)(F)F)on2)C1)C(F)(F)F | human | oral, 10 mg, single dose, fasted, healthy volunteers | 38.1 |
| O=C(COc1ccc(Cl)cc1)NC12CC(c3nnc([C@H]4C[C@@H](OC(F)(F)F)C4)o3)(C1)C2 | human | oral, 145 mg, multiple doses, once daily, healthy volunteers | 37.5 |
| Cc1cn([C@H]2C[C@H](N=[N+]=[N-])[C@@H](CO)O2)c(=O)[nH]c1=O | human | oral, 600 mg, single dose, healthy volunteers | 1.95 |
| OC[C@H]1O[C@@H](c2cc(Cc3ccc(C4CC4)cc3)c(Cl)c3c2CCO3)[C@H](O)[C@@H](O)[C@@H]1O | human | oral, 0.3 mg, single dose, fasted, healthy volunteers | 12.5 |
| N#Cc1cccc(-c2ccc3ncc(-c4cc(F)cc(F)c4)c(N4CCC(N)CC4)c3c2)c1O | human | intravenous, 50 µg | 30 |
| CC(=O)N(C)[C@H]1CCN(C(=O)c2cnc3c(c2)C[C@](C)(c2ccc(F)cc2)N3)C1 | male human | oral, 30 mg, multiple doses, once daily, steady state | 21.8 |
| COc1ccc2c(c1)CN(C(=O)CCN1CCC(Cc3ccccc3)CC1)CC[S@@+]2[O-] | male human | intravenous, 0.15 mg/kg, single dose, healthy volunteers | 6.39 |
